In ChEMBL document CHEMBL4152328, “Design, synthesis, in vitro and in silico evaluation of a new series of oxadiazole-based anticancer agents as potential Akt and FAK inhibitors” (Eur J Med Chem, 2018):
The source made the active and inactive calls. The rule behind the calls is not given here.

Tests used:
C6 [1] = experiment: Cytotoxicity against rat C6 cells assessed as decrease in cell viability after 24 hrs by MTT assay; assay type: functional, cell-based; conditions: C6, 24 h
Procedure, shortened: (§1)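 Viability was read as cellular MTT reduction. Cisplatin and GSK690693 were run as reference controls. IC50 values were derived for each cell line.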

A549 [2] = experiment: Cytotoxicity against human A549 cells assessed as decrease in cell viability after 24 hrs by MTT assay; assay type: functional, cell-based; conditions: A549, 24 h; procedure, shortened: as §1
NIH3T3 = experiment: Cytotoxicity against mouse NIH/3T3 cells assessed as decrease in cell viability after 24 hrs by MTT assay; assay type: cell-based; conditions: NIH3T3, 24 h; procedure, shortened: as §1
[3] = Selectivity index, ratio of IC50 for mouse NIH/3T3 cells to IC50 for rat C6 cells; assay type: toxicity; conditions: NIH/3T3 cells versus C6 cells, read-out: Ratio IC50
Procedure, shortened: (§2)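 Selectivity index = IC50 for NIH/3T3 normal fibroblasts / IC50 for the cancer line (A549 or C6). […] An IC50 above 403.00 was taken as 403.00.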

[4] = Selectivity index, ratio of IC50 for mouse NIH/3T3 cells to IC50 for human A549 cells; assay type: toxicity; conditions: NIH/3T3 cells versus A549 cells, read-out: Ratio IC50; procedure, shortened: as §2
C6 [5] = experiment: Induction of apoptosis in rat C6 cells assessed as early/late apoptotic cells at IC50 after 24 hrs by Annexin V-FITC/PI staining based flow cytometry (reference value: 8%); assay type: functional
C6 [6] = experiment: Induction of apoptosis in rat C6 cells assessed as viable cells at IC50 after 24 hrs by Annexin V-FITC/PI staining based flow cytometry (reference value: 90%); assay type: functional
A549 [7] = experiment: Induction of apoptosis in human A549 cells assessed as early/late apoptotic cells at IC50 after 24 hrs by Annexin V-FITC/PI staining based flow cytometry (reference value: 7.1%); assay type: functional
A549 [8] = experiment: Induction of apoptosis in human A549 cells assessed as viable cells at IC50 after 24 hrs by Annexin V-FITC/PI staining based flow cytometry (reference value: 89%); assay type: functional
C6 [9] = experiment: Induction of mitochondrial membrane potential loss in rat C6 cells assessed as intact mitochondrial membrane potential at IC50 measured after 24 hrs by JC-1 staining based flow cytometric analysis (reference value: 80%); assay type: functional
C6 [10] = experiment: Induction of mitochondrial membrane potential loss in rat C6 cells at IC50 measured after 24 hrs by JC-1 staining based flow cytometric analysis (reference value: 19.9%); assay type: functional
A549 [11] = experiment: Induction of mitochondrial membrane potential loss in human A549 cells assessed as intact mitochondrial membrane potential at IC50 measured after 24 hrs by JC-1 staining based flow cytometric analysis (reference value: 90.4%); assay type: functional
A549 [12] = experiment: Induction of mitochondrial membrane potential loss in human A549 cells at IC50 measured after 24 hrs by JC-1 staining based flow cytometric analysis (reference value: 9.8%); assay type: functional
C6 [13] = experiment: Induction of apoptosis in rat C6 cells assessed as caspase-3 negative cell level at IC50 after 24 hrs by FITC-A labeled flow cytometry (reference value: 96.4%); assay type: functional
C6 [14] = experiment: Induction of apoptosis in rat C6 cells assessed as caspase-3 positive cell level at IC50 after 24 hrs by FITC-A labeled flow cytometry (reference value: 4.8%); assay type: functional
A549 [15] = experiment: Induction of apoptosis in human A549 cells assessed as caspase-3 negative cell level at IC50 after 24 hrs by FITC-A labeled flow cytometry (reference value: 98.1%); assay type: functional
A549 [16] = experiment: Induction of apoptosis in human A549 cells assessed as caspase-3 positive cell level at IC50 after 24 hrs by FITC-A labeled flow cytometry (reference value: 2.1%); assay type: functional
[17] = target: RAC-alpha serine/threonine-protein kinase (Rattus norvegicus, UniProt P47196); experiment: Inhibition of Akt in rat C6 cells after 24 hrs by ELISA; assay type: cell-based
Procedure, shortened: (§3)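 In-cell colorimetric ELISA: 10,000 cells/well were treated 24 h, then fixed in 4% formaldehyde for 15 min, permeabilised, quenched and blocked. Primary antibody ran overnight at 4 °C, then HRP conjugate for 30 min, then TMB; absorbance was read at 450 nm. Wells were in triplicate and blank-subtracted. Activity is relative to untreated cells; IC50 came from graphs of three concentrations.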

[18] = target: RAC-alpha serine/threonine-protein kinase (Homo sapiens, UniProt P31749); experiment: Inhibition of Akt in human A549 cells after 24 hrs by ELISA; assay type: cell-based; procedure, shortened: as §3
Focal adhesion kinase 1 = Focal adhesion kinase 1 (Rattus norvegicus, UniProt O35346); experiment: Inhibition of FAK phasphorylation at Tyr397 residues in rat C6 cells after 24 hrs by ELISA; assay type: cell-based
Procedure, shortened: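 Cell-based colorimetric ELISA in C6 cells treated 24 h: cells were fixed in 4% formaldehyde for 20 min, quenched, and blocked for 1 h. Anti-FAK pTyr397, anti-FAK and anti-GAPDH primaries ran overnight at 4 °C, then HRP secondaries for 1.5 h and substrate for 30 min. OD450 was read in duplicate wells; pFAK was normalised to GAPDH. IC50 came from graphs of three concentrations.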

A549 [19] = experiment: Induction of apoptotic morphological alterations in human A549 cells assessed as rounding of cells at IC50 after 24 hrs by transmission electron microscopy; assay type: functional, cell-based
Procedure, shortened: (§4)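 Cells were fixed in 2.5% glutaraldehyde in 0.1 M PBS pH 7.4 and held overnight at 4 °C, then agar-embedded and post-fixed in 2% osmium tetroxide. They were dehydrated through graded ethanol, embedded in EPON 812, ultrathin-sectioned and examined by transmission electron microscopy.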

A549 [20] = experiment: Induction of apoptotic morphological alterations in human A549 cells assessed as disruption of cellular organization at IC50 after 24 hrs by transmission electron microscopy; assay type: functional, cell-based; procedure, shortened: as §4
A549 [21] = experiment: Induction of apoptotic morphological alterations in human A549 cells assessed as cell shrinkage at IC50 after 24 hrs by transmission electron microscopy; assay type: functional, cell-based; procedure, shortened: as §4
A549 [22] = experiment: Induction of apoptotic morphological alterations in human A549 cells assessed as DNA condensation at IC50 after 24 hrs by transmission electron microscopy; assay type: functional, cell-based; procedure, shortened: as §4
A549 [23] = experiment: Induction of apoptotic morphological alterations in human A549 cells assessed as organellar membrane damage at IC50 after 24 hrs by transmission electron microscopy; assay type: functional, cell-based; procedure, shortened: as §4
C6 [24] = experiment: Induction of apoptotic morphological alterations in rat C6 cells assessed as rounding of cells at IC50 after 24 hrs by transmission electron microscopy; assay type: functional, cell-based; procedure, shortened: as §4
C6 [25] = experiment: Induction of apoptotic morphological alterations in rat C6 cells assessed as disruption of cellular organization at IC50 after 24 hrs by transmission electron microscopy; assay type: functional, cell-based; procedure, shortened: as §4
C6 [26] = experiment: Induction of apoptotic morphological alterations in rat C6 cells assessed as cell shrinkage at IC50 after 24 hrs by transmission electron microscopy; assay type: functional, cell-based; procedure, shortened: as §4
C6 [27] = experiment: Induction of apoptotic morphological alterations in rat C6 cells assessed as DNA condensation at IC50 after 24 hrs by transmission electron microscopy; assay type: functional, cell-based; procedure, shortened: as §4
C6 [28] = experiment: Induction of apoptotic morphological alterations in rat C6 cells assessed as organellar membrane damage at IC50 after 24 hrs by transmission electron microscopy; assay type: functional, cell-based; procedure, shortened: as §4
A549 [29] = experiment: Induction of apoptotic morphological alterations in human A549 cells assessed as increase in large vacuoles in cytoplasm containing degraded cellular material at IC50 after 24 hrs by transmission electron microscopy; assay type: functional, cell-based; procedure, shortened: as §4
A549 [30] = experiment: Induction of apoptotic morphological alterations in human A549 cells assessed as membrane damage at IC50 after 24 hrs by transmission electron microscopy; assay type: functional, cell-based; procedure, shortened: as §4
A549 [31] = experiment: Induction of apoptotic morphological alterations in human A549 cells assessed as nuclear fragmentation at IC50 after 24 hrs by transmission electron microscopy; assay type: functional, cell-based; procedure, shortened: as §4
C6 [32] = experiment: Induction of apoptotic morphological alterations in rat C6 cells assessed as chromatin condensation at IC50 after 24 hrs by transmission electron microscopy; assay type: functional, cell-based; procedure, shortened: as §4
C6 [33] = experiment: Induction of apoptotic morphological alterations in rat C6 cells assessed as large vacuoles at IC50 after 24 hrs by transmission electron microscopy; assay type: functional, cell-based; procedure, shortened: as §4
C6 [34] = experiment: Induction of apoptotic morphological alterations in rat C6 cells assessed as membrane damage at IC50 after 24 hrs by transmission electron microscopy; assay type: functional, cell-based; procedure, shortened: as §4

Sequence of RAC-alpha serine/threonine-protein kinase (Rattus norvegicus, UniProt P47196) (P47196 whole entry): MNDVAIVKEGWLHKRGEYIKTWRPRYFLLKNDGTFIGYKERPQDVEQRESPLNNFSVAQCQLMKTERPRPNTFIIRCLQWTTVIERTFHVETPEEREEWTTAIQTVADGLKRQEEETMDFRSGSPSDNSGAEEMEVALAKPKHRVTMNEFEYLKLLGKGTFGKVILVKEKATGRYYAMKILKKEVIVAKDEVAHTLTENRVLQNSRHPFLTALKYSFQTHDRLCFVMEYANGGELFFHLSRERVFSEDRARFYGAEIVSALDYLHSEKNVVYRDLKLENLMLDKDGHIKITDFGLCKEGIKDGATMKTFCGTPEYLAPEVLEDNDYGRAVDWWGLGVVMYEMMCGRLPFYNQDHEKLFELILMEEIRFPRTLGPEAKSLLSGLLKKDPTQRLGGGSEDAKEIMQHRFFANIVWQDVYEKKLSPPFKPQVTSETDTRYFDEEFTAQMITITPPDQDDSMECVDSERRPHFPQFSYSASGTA
Sequence of Focal adhesion kinase 1 (O35346 whole entry): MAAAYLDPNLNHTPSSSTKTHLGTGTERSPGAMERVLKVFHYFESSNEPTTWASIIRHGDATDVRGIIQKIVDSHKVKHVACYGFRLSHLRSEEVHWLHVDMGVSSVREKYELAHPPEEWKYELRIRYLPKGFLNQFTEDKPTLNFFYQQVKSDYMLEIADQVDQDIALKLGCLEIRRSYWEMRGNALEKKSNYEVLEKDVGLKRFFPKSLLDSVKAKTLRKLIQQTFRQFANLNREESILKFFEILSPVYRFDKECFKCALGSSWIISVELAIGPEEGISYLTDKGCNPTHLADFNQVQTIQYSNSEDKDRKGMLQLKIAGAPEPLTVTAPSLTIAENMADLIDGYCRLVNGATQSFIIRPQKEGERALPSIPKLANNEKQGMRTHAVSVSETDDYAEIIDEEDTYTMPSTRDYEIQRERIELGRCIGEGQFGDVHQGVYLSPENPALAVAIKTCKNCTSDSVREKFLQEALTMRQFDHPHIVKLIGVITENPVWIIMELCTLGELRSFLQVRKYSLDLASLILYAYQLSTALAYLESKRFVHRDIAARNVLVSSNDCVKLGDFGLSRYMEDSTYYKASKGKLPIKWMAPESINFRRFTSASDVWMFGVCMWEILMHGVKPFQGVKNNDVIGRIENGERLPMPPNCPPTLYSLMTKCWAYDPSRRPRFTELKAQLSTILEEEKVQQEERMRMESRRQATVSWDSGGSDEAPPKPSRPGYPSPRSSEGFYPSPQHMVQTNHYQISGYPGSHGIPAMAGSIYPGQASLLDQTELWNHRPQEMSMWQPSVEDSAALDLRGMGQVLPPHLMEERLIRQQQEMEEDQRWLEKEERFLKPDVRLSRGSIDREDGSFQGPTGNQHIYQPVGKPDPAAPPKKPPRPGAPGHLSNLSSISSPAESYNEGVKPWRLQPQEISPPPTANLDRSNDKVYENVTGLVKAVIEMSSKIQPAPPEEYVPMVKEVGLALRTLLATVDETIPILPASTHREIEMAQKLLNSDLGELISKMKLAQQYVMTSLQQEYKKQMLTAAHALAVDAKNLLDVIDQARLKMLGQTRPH
Sequence of RAC-alpha serine/threonine-protein kinase (Homo sapiens, UniProt P31749) (P31749 whole entry): as the sequence (P47196 whole entry) above, with N2S, E46D, S50A, R112K, T117E, A137S, T389K, N410G, D415H counted along it

`COc1ccc2nc(NC(=O)CSc3nnc(COc4ccc5c(c4)CCCC5)o3)sc2c1` gave an IC50 (C6 [1]) of 4.63 µM, an IC50 (A549 [2]) of 39.3 µM and an IC50 (NIH3T3) of 94.3 µM. The selectivity ratio [3] was 20.4, the selectivity ratio [4] was 2.4 and the Activity (C6 [5]) was 5%. The Activity (C6 [6]) was 92.3%, the Activity (A549 [7]) was 12.2% and the Activity (A549 [8]) was 71.7%. The Activity (C6 [9]) was 24.4%, the Activity (C6 [10]) was 74.4% and the Activity (A549 [11]) was 69.8%. For the same compound, the Activity (A549 [12]) was 27.9%, the Activity (C6 [13]) was 69.8% and the Activity (C6 [14]) was 33.9%. It also gave an Activity (A549 [15]) of 76.4%, an Activity (A549 [16]) of 25% and an IC50 [17] of 2.6 µM. The IC50 [18] was 27.5 µM, the IC50 (Focal adhesion kinase 1) was 19.5 µM and the Activity (A549 [19]) was “Active”. For the same compound, the Activity (A549 [20]) was “Active”, the Activity (A549 [21]) was “Active” and the Activity (A549 [22]) was “Active”. The Activity (A549 [23]) was “Active”, the Activity (C6 [24]) was “Active” and the Activity (C6 [25]) was “Active”. For the same compound, the Activity (C6 [26]) was “Active”, the Activity (C6 [27]) was “Active” and the Activity (C6 [28]) was “Active”. For the same compound, the Activity (A549 [29]) was “Active”, the Activity (A549 [30]) was “Active” and the Activity (A549 [31]) was “Active”. The Activity (C6 [32]) was “Active”, the Activity (C6 [33]) was “Active” and the Activity (C6 [34]) was “Active”.
